# ChEMBL document CHEMBL1159028, “Antimicrobial agents from Licaria puchuri-major and their synergistic effect with polygodial” (1992)
# Columns and labels:
# Format in all cases: functional
# [1] = system: Cutibacterium acnes; assay: Antimicrobial activity against Propionibacterium acnes ATCC 11827 after 2 days by twofold serial broth dilution method; conditions: ATCC 11827, 48 h
# Summary of the method: (§1)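 ATCC strains were revived from freeze-dried stock, then grown in medium of 0.8% nutrient broth, 0.5% yeast extract and 0.1% glucose. Twofold serial broth dilution used compound in DMF (1% DMF final), with a top concentration of 800 µg/ml. Cultures were stationary for 2 days, and growth was read as turbidity at OD 660 nm. MIC was the lowest concentration with no growth.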
# [2] = system: Saccharomyces cerevisiae; assay: Antimicrobial activity against Saccharomyces cerevisiae ATCC 7754 after 2 days by twofold serial broth dilution method; conditions: ATCC 7754, 48 h
# Summary of the method: (§2)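 Yeasts were grown in 2.5% malt extract broth. Twofold serial broth dilution used compound in DMF (1% DMF final), with a top concentration of 800 µg/ml. After 2 days of stationary culture, turbidity was read at OD 660 nm. MIC was the lowest concentration with no growth. Checkerboard combinations with polygodial were tested at least twice per fungus.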
# [3] = system: Malassezia furfur; assay: Antimicrobial activity against Pityrosporum ovale ATCC 14521 by twofold serial broth dilution method
# Summary of the method: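 Medium: 1% bactopeptone, 0.5% yeast extract, 1% glucose and 0.1% corn oil. Twofold broth dilution used compound in DMF (1% final), with a top concentration of 800 µg/ml. Culture was stationary for 2 days, and growth was scored visually. MIC was the lowest concentration without growth. Checkerboard combinations with polygodial were tested at least twice.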
# [4] = system: Bacillus subtilis; assay: Antimicrobial activity against Bacillus subtilis ATCC 9372 after 2 days by twofold serial broth dilution method; conditions: ATCC 9372, 48 h; summary of the method: as §1
# [5] = system: Corynebacterium ammoniagenes; assay: Antimicrobial activity against Brevibacterium ammoniagenes ATCC 6872 after 2 days by twofold serial broth dilution method; conditions: ATCC 6872, 48 h; summary of the method: as §1
# [6] = system: Penicillium chrysogenum; assay: Antimicrobial activity against Penicillium chrysogenum ATCC 10106 after 5 days by twofold serial broth dilution method; conditions: ATCC 10106, 120 h
# Summary of the method: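 Mould was grown in 2.5% malt extract broth with shaking. Compound in DMF (1% final) was serially diluted twofold, to a maximum of 800 µg/ml. Growth was judged by eye after 5 days. MIC was the lowest concentration showing no growth.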
# [7] = system: Klebsiella aerogenes; assay: Antimicrobial activity against Enterobacter aerogenes ATCC 13048 after 2 days by twofold serial broth dilution method; conditions: ATCC 13048, 48 h; summary of the method: as §1
# [8] = system: Staphylococcus aureus; assay: Antimicrobial activity against Staphylococcus aureus ATCC 12598 after 2 days by twofold serial broth dilution method; conditions: ATCC 12598, 48 h; summary of the method: as §1
# [9] = system: Escherichia coli; assay: Antimicrobial activity against Escherichia coli ATCC 9637 after 2 days by twofold serial broth dilution method; conditions: ATCC 9637, 48 h; summary of the method: as §1
# [10] = system: Cyberlindnera jadinii; assay: Antimicrobial activity against Candida utilis ATCC 9226 after 2 days by twofold serial broth dilution method; conditions: Williopsis jadinii, ATCC 9226, 48 h; summary of the method: as §2
# [11] = system: Pseudomonas aeruginosa; assay: Antimicrobial activity against Pseudomonas aeruginosa ATCC 10145 after 2 days by twofold serial broth dilution method; conditions: ATCC 10145, 48 h; summary of the method: as §1
# [12] = system: Streptococcus mutans; assay: Antimicrobial activity against Streptococcus mutans ATCC 25175 after 2 days by twofold serial broth dilution method; conditions: ATCC 25175, 48 h
# Summary of the method: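 ATCC strain grown in 3.7% brain heart infusion broth. Twofold serial broth dilution used compound dissolved in DMF (1% DMF final), with a top concentration of 800 µg/ml. After 2 days of stationary culture, growth was read as turbidity at OD 660 nm. MIC was the lowest concentration with no growth.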
compound,measurement,setting,value
CC1=CC[C@@H](C(C)(C)O)CC1 [ALPHA-TERPINEOL],MIC,[1],100 µg/mL
same,MIC,[2],800 µg/mL
same,MIC,[3],400 µg/mL
same,MIC,[4],800 µg/mL
same,MIC,[5],> 800 µg/mL
same,MIC,[6],400 µg/mL
same,MIC,[7],> 800 µg/mL
same,MIC,[8],> 800 µg/mL
same,MIC,[9],800 µg/mL
same,MIC,[10],800 µg/mL
same,MIC,[11],> 800 µg/mL
same,MIC,[12],400 µg/mL
C/C=C/c1ccc(OC)cc1 [ANETHOLE],MIC,[1],100 µg/mL
same,MIC,[2],200 µg/mL
same,MIC,[3],100 µg/mL
same,MIC,[4],400 µg/mL
same,MIC,[5],200 µg/mL
same,MIC,[6],> 800 µg/mL
same,MIC,[7],> 800 µg/mL
same,MIC,[8],> 800 µg/mL
same,MIC,[9],200 µg/mL
same,MIC,[10],200 µg/mL
same,MIC,[11],> 800 µg/mL
same,MIC,[12],200 µg/mL
C=C1CC/C=C(/C)CC[C@@H]2[C@@H]1CC2(C)C [CARYOPHYLLENE],MIC,[1],6.25 µg/mL
same,MIC,[2],> 800 µg/mL
same,MIC,[3],> 800 µg/mL
same,MIC,[4],50 µg/mL
same,MIC,[5],100 µg/mL
same,MIC,[6],> 800 µg/mL
same,MIC,[7],> 800 µg/mL
same,MIC,[8],> 800 µg/mL
same,MIC,[9],> 800 µg/mL
same,MIC,[10],> 800 µg/mL
same,MIC,[11],> 800 µg/mL
same,MIC,[12],> 800 µg/mL
C=C(C)[C@H]1CC=C(C)CC1 [D-LIMONENE],MIC,[1],50 µg/mL
same,MIC,[2],50 µg/mL
same,MIC,[3],200 µg/mL
same,MIC,[4],800 µg/mL
same,MIC,[5],> 800 µg/mL
same,MIC,[6],> 800 µg/mL
same,MIC,[7],> 800 µg/mL
same,MIC,[8],> 800 µg/mL
same,MIC,[9],> 800 µg/mL
same,MIC,[10],200 µg/mL
same,MIC,[11],> 800 µg/mL
same,MIC,[12],100 µg/mL
CCCCCCCCCCCC(=O)O [DODECANOATE],MIC,[1],50 µg/mL
same,MIC,[2],> 800 µg/mL
same,MIC,[3],> 800 µg/mL
same,MIC,[4],> 800 µg/mL
same,MIC,[5],> 800 µg/mL
same,MIC,[6],> 800 µg/mL
same,MIC,[7],> 800 µg/mL
same,MIC,[8],> 800 µg/mL
same,MIC,[9],> 800 µg/mL
same,MIC,[10],> 800 µg/mL
same,MIC,[11],> 800 µg/mL
same,MIC,[12],> 800 µg/mL
CC12CCC(CC1)C(C)(C)O2 [EUCALYPTOL],MIC,[1],800 µg/mL
same,MIC,[2],> 800 µg/mL
same,MIC,[3],> 800 µg/mL
same,MIC,[4],> 800 µg/mL
same,MIC,[5],> 800 µg/mL
same,MIC,[6],> 800 µg/mL
same,MIC,[7],> 800 µg/mL
same,MIC,[8],> 800 µg/mL
same,MIC,[9],> 800 µg/mL
same,MIC,[10],> 800 µg/mL
same,MIC,[11],> 800 µg/mL
same,MIC,[12],> 800 µg/mL
C=CCc1ccc(O)c(OC)c1 [EUGENOL],MIC,[1],50 µg/mL
same,MIC,[2],800 µg/mL
same,MIC,[3],100 µg/mL
same,MIC,[4],400 µg/mL
same,MIC,[5],800 µg/mL
same,MIC,[6],200 µg/mL
same,MIC,[7],> 800 µg/mL
same,MIC,[8],800 µg/mL
same,MIC,[9],400 µg/mL
same,MIC,[10],800 µg/mL
same,MIC,[11],> 800 µg/mL
same,MIC,[12],400 µg/mL
CC1=CCC(C(C)C)=CC1 [GAMMA-TERPINENE],MIC,[1],50 µg/mL
same,MIC,[2],50 µg/mL
same,MIC,[3],800 µg/mL
same,MIC,[4],> 800 µg/mL
same,MIC,[5],> 800 µg/mL
same,MIC,[6],> 800 µg/mL
same,MIC,[7],> 800 µg/mL
same,MIC,[8],> 800 µg/mL
same,MIC,[9],> 800 µg/mL
same,MIC,[10],100 µg/mL
same,MIC,[11],> 800 µg/mL
same,MIC,[12],100 µg/mL
CC(C)=CCC/C(C)=C/CO [GERANIOL],MIC,[1],200 µg/mL
same,MIC,[2],400 µg/mL
same,MIC,[3],100 µg/mL
same,MIC,[4],400 µg/mL
same,MIC,[5],400 µg/mL
same,MIC,[6],200 µg/mL
same,MIC,[7],> 800 µg/mL
same,MIC,[8],800 µg/mL
same,MIC,[9],800 µg/mL
same,MIC,[10],400 µg/mL
same,MIC,[11],> 800 µg/mL
same,MIC,[12],200 µg/mL
C=CC(C)(O)CCC=C(C)C (centres undefined) [LINALOOL],MIC,[1],200 µg/mL
same,MIC,[2],800 µg/mL
same,MIC,[3],400 µg/mL
same,MIC,[4],800 µg/mL
same,MIC,[5],800 µg/mL
same,MIC,[6],800 µg/mL
same,MIC,[7],> 800 µg/mL
same,MIC,[8],> 800 µg/mL
same,MIC,[9],> 800 µg/mL
same,MIC,[10],400 µg/mL
same,MIC,[11],> 800 µg/mL
same,MIC,[12],400 µg/mL
C=CCc1ccc(OC)c(OC)c1 [METHYLEUGENOL],MIC,[1],200 µg/mL
same,MIC,[2],800 µg/mL
same,MIC,[3],200 µg/mL
same,MIC,[4],800 µg/mL
same,MIC,[5],800 µg/mL
same,MIC,[6],800 µg/mL
same,MIC,[7],> 800 µg/mL
same,MIC,[8],800 µg/mL
same,MIC,[9],800 µg/mL
same,MIC,[10],800 µg/mL
same,MIC,[11],> 800 µg/mL
same,MIC,[12],400 µg/mL
CC1(C)CCC[C@]2(C)[C@@H](C=O)C(C=O)=CC[C@@H]12 [POLYGODIAL],MIC,[2],3.13 µg/mL
same,MIC,[3],50 µg/mL
same,MIC,[10],6.25 µg/mL
C=CCc1ccc2c(c1)OCO2 [SAFROLE],MIC,[1],50 µg/mL
same,MIC,[2],200 µg/mL
same,MIC,[3],100 µg/mL
same,MIC,[4],400 µg/mL
same,MIC,[5],> 800 µg/mL
same,MIC,[6],> 800 µg/mL
same,MIC,[7],> 800 µg/mL
same,MIC,[8],> 800 µg/mL
same,MIC,[9],400 µg/mL
same,MIC,[10],200 µg/mL
same,MIC,[11],> 800 µg/mL
same,MIC,[12],100 µg/mL
CC1=CCC(O)(C(C)C)CC1 (centres undefined) [TERPINEOL],MIC,[1],800 µg/mL
same,MIC,[2],800 µg/mL
same,MIC,[3],100 µg/mL
same,MIC,[4],> 800 µg/mL
same,MIC,[5],> 800 µg/mL
same,MIC,[6],800 µg/mL
same,MIC,[7],> 800 µg/mL
same,MIC,[8],> 800 µg/mL
same,MIC,[9],> 800 µg/mL
same,MIC,[10],800 µg/mL
same,MIC,[11],> 800 µg/mL
same,MIC,[12],> 800 µg/mL
